{"source": "ChEMBL document CHEMBL1156478", "about": "“Loss of huntingtin function complemented by small molecules acting as repressor element 1/neuron restrictive silencer element silencer modulators” (J Biol Chem, 2007)", "key": {"ST14A [1]": {"test_system": "ST14A", "experiment": "Induction of REST/NRSF-coupled repression of luciferase tagged rat RE1/NRSE BDNF promoter activity expressed in ST14A cells at 5 nM assessed as increase in luciferase activity", "type": "cell-based", "in_short": "(§1)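 ST14A rat neural cells stably carrying RE1/NRSE(BDNF)-luciferase reporter (DiaNRSE-Luc8 clone), grown in DMEM/10% heat-inactivated FBS at 33 °C, 5% CO2. Compounds from 10 mM DMSO stocks added to cells plated the day before; 72 h exposure in 96-well format, triplicate. Firefly luciferase read after luciferin, expressed as RLU per µg protein (BCA) relative to untreated cells.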"}, "ST14A [2]": {"test_system": "ST14A", "experiment": "Induction of REST/NRSF-coupled repression of luciferase tagged rat RE1/NRSE BDNF promoter activity expressed in ST14A cells at 10 nM assessed as increase in luciferase activity", "type": "cell-based", "in_short": "as §1"}, "[3]": {"experiment": "(§2) […] of REST/NRSF-coupled repression of luciferase tagged rat RE1/NRSE BDNF promoter activity expressed in ST14A cells assessed as increase in luciferase activity", "type": "cell-based", "in_short": "(§3)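 Stable ST14A clone carrying RE1/NRSE(BDNF)-firefly luciferase, selected for DN:REST responsiveness; cells in 96 wells exposed after adhesion to compounds (DMSO, 10 mM stock) in triplicate, 72 h; luciferin added, luminescence expressed as RLU per µg protein (BCA), relative to untreated; EC50 from dose–response.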"}, "ST14A [4]": {"test_system": "ST14A", "experiment": "[…] of REST/NRSF-coupled repression of luciferase tagged rat RE1/NRSE BDNF promoter activity expressed in ST14A cells at 75 nM assessed as increase in luciferase activity", "type": "cell-based", "in_short": "as §3"}, "ST14A [5]": {"test_system": "ST14A", "experiment": "Increase in BDNF mRNA expression in rat ST14A cells expressing RE1/NRSE BDNF promoter after 72 hrs by RT-PCR relative to control", "type": "functional, cell-based", "in_short": "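Cells treated 72 h; total RNA (1 µg) reverse transcribed, three independent reactions per RNA stock, triplicate SYBR Green real-time PCR with 25 ng cDNA, 0.2 µM primers; BDNF cycling 95 °C 10 min then 40 × (95 °C 10 s, 56 °C 10 s, 72 °C 20 s), melt-curve check; normalized to β-actin, fold over untreated; three independent experiments.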"}, "ST14A [6]": {"test_system": "ST14A", "experiment": "Increase in BDNF protein expression in rat ST14A cells expressing RE1/NRSE BDNF promoter after 72 hrs by ELISA relative to control", "type": "functional, cell-based", "in_short": "(§4)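 BDNF protein after 72 h compound exposure: lysis in Tris-HCl pH 7.5, 150 mM NaCl, 1% Triton X-100, 10% glycerol, EDTA/EGTA, protease inhibitors; homogenized, sonicated, centrifuged 15 min at 4 °C; supernatant assayed by BDNF immunoassay, normalized to BCA total protein; fold over untreated cells.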"}, "ST14A [7]": {"test_system": "ST14A", "experiment": "Increase in RE1/NRSE promoter regulated synapsin I mRNA expression in rat ST14A cells at 200 nM after 72 hrs by RT-PCR relative to control", "type": "functional, cell-based", "in_short": "(§5)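 72 h exposure; SYBR Green real-time PCR for synapsin I and M4: 95 °C 3 min, then 40 × (95 °C 30 s, 58 °C 30 s, 72 °C 30 s), melt curve 55–94 °C; normalized to β-actin, fold over untreated; triplicate reactions.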"}, "ST14A [8]": {"test_system": "ST14A", "experiment": "Increase in RE1/NRSE promoter regulated muscarinic M4 receptor mRNA expression in rat ST14A cells at 200 nM after 72 hrs by RT-PCR relative to control", "type": "functional, cell-based", "in_short": "as §5"}, "ST14A [9]": {"test_system": "ST14A", "experiment": "Increase in REST/NRSF mRNA expression in rat ST14A cells after 72 hrs by RT-PCR relative to control", "type": "functional, cell-based", "in_short": "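REST/NRSF transcript by SYBR Green real-time PCR after 72 h exposure: 95 °C 3 min, then 45 × (95 °C 30 s, 60 °C 30 s, 72 °C 30 s), melt curve 55–94 °C; normalized to β-actin, fold over untreated; triplicate reactions.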"}, "ST14A [10]": {"test_system": "ST14A", "experiment": "Increase in E2F1 mRNA expression in rat ST14A cells after 72 hrs by RT-PCR relative to control", "type": "functional, cell-based", "in_short": "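E2F1 SYBR Green real-time PCR after 72 h exposure: 95 °C 10 min, then 40 × (95 °C 15 s, 60 °C 1 min), fluorescence read at 60 °C, melt curve 55–94 °C; normalized to β-actin, fold over untreated cells; triplicate reactions.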"}, "[11]": {"experiment": "Increase in BDNF protein expression in […]/HdhQ11 cells expressing homozygous mutant huntingtin gene at 50 nM after 72 hrs by ELISA relative to control", "type": "functional", "in_short": "as §4"}, "neural": {"test_system": "neural", "experiment": "Increase in BDNF protein expression in neural cells overexpressing huntingtin mutant gene after 72 hrs by ELISA relative to control", "type": "functional, cell-based", "in_short": "as §4"}, "STHdhQ11/HdhQ11 [12]": {"test_system": "STHdhQ11/HdhQ11", "experiment": "Effect on REST/NRSF translocation in mouse STHdhQ11/HdhQ11 cells expressing homozygous mutant huntingtin gene"}, "ST14A [13]": {"test_system": "ST14A", "experiment": "as §2", "type": "cell-based", "in_short": "as §3"}, "[14]": {"experiment": "Increase in BDNF protein expression in […]/HdhQ11 cells expressing homozygous mutant huntingtin gene at 200 nM after 72 hrs by ELISA relative to control", "type": "functional", "in_short": "as §4"}, "[15]": {"experiment": "Increase in cell viability of stress-exposed […]/HdhQ11 cells expressing homozygous mutant huntingtin gene at 50 nM after 48 hrs by MTT assay", "type": "functional", "in_short": "(§6)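 Cells plated at 80,000/well in triplicate, 24 h at 33 °C, washed, switched to serum-deprived medium at 37 °C as stress, with or without compound; MTT read 48 h after treatment, formazan at 560 nm after 1 h at 37 °C; three independent experiments.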"}, "STHdhQ11/HdhQ11 [16]": {"test_system": "STHdhQ11/HdhQ11", "experiment": "Increase in cell viability of stress-exposed […]/HdhQ11 cells expressing homozygous mutant huntingtin gene at 25 nM after 48 hrs by MTT assay", "type": "functional, cell-based", "in_short": "as §6"}, "Mus musculus": {"species": "Mus musculus", "experiment": "Effect on cell proliferation of stress-exposed mouse STHdhQ11/HdhQ11 cells expressing homozygous mutant huntingtin gene assessed as BrdUrd incorporation"}, "ST14A [17]": {"test_system": "ST14A", "experiment": "[…] of REST/NRSF-coupled repression of luciferase tagged rat RE1/NRSE BDNF promoter activity expressed in ST14A cells at 25 nM assessed as increase in luciferase activity", "type": "cell-based", "details": "TDE = time-dependent effect"}}, "note": "Calls of active or inactive are those of the source. The rule behind the calls is not given here.", "data": [{"smiles": "O=C(O)CC[N+](=O)[O-]", "values": [{"measurement": "Activity", "setting": "ST14A [1]", "value": "inactive"}, {"measurement": "Activity", "setting": "ST14A [2]", "value": "inactive"}]}, {"smiles": "Cc1nc2ncccn2c1-c1csc(Nc2ccc(N(C)C)cc2)n1", "values": [{"measurement": "EC50", "setting": "[3]", "value": 20, "unit": "nM"}, {"measurement": "Activity", "setting": "ST14A [4]", "value": "Active"}, {"measurement": "Activity", "setting": "ST14A [5]", "value": "Dose-dependent effect"}, {"measurement": "Activity", "setting": "ST14A [6]", "value": "Dose-dependent effect"}, {"measurement": "Activity", "setting": "ST14A [7]", "value": "Active"}, {"measurement": "Activity", "setting": "ST14A [8]", "value": "Active"}, {"measurement": "Activity", "setting": "ST14A [9]", "value": "inactive"}, {"measurement": "Activity", "setting": "ST14A [10]", "value": "inactive"}, {"measurement": "fold change (FC)", "setting": "[11]", "value": 1.6}, {"measurement": "Activity", "setting": "neural", "value": "Active"}, {"measurement": "Activity", "setting": "STHdhQ11/HdhQ11 [12]", "value": "inactive"}]}, {"smiles": "O=C(CCCCCCC(=O)Nc1ccccc1)NO", "values": [{"measurement": "Activity", "setting": "ST14A [9]", "value": "Active"}, {"measurement": "Activity", "setting": "ST14A [10]", "value": "Active"}]}, {"smiles": "CN[C@@H]1C[C@H]2O[C@@](C)([C@@H]1OC)n1c3ccccc3c3c4c(c5c6ccccc6n2c5c31)C(=O)NC4", "values": [{"measurement": "Activity", "setting": "ST14A [2]", "value": "inactive"}]}, {"smiles": "CC(/C=C/C(=O)NO)=C\\[C@@H](C)C(=O)c1ccc(N(C)C)cc1", "values": [{"measurement": "Activity", "setting": "ST14A [13]", "value": "Dose-dependent effect"}, {"measurement": "Activity", "setting": "ST14A [4]", "value": "Active"}]}, {"smiles": "Cc1ccn2c(-c3csc(Nc4ccc(N(C)C)cc4)n3)c(C)nc2c1", "values": [{"measurement": "EC50", "setting": "[3]", "value": 20, "unit": "nM"}, {"measurement": "fold change (FC)", "setting": "[14]", "value": 2}, {"measurement": "Activity", "setting": "ST14A [4]", "value": "Active"}, {"measurement": "Activity", "setting": "ST14A [5]", "value": "Dose-dependent effect"}, {"measurement": "Activity", "setting": "ST14A [6]", "value": "Dose-dependent effect"}, {"measurement": "Activity", "setting": "ST14A [7]", "value": "Active"}, {"measurement": "Activity", "setting": "ST14A [8]", "value": "Active"}, {"measurement": "Activity", "setting": "ST14A [9]", "value": "inactive"}, {"measurement": "Activity", "setting": "ST14A [10]", "value": "inactive"}, {"measurement": "Activity", "setting": "neural", "value": "Active"}, {"measurement": "Activity", "setting": "[15]", "value": 17, "unit": "%"}, {"measurement": "Activity", "setting": "STHdhQ11/HdhQ11 [16]", "value": "Active"}, {"measurement": "Activity", "setting": "STHdhQ11/HdhQ11 [12]", "value": "inactive"}, {"measurement": "Activity", "setting": "Mus musculus", "value": "inactive"}]}, {"smiles": "COc1ccc(Nc2nc(-c3c(C)nc4cc(C)ccn34)cs2)cc1", "values": [{"measurement": "EC50", "setting": "[3]", "value": 12, "unit": "nM"}, {"measurement": "Activity", "setting": "ST14A [13]", "value": "Dose-dependent effect"}, {"measurement": "fold change (FC)", "setting": "[14]", "value": 2}, {"measurement": "Activity", "setting": "ST14A [17]", "value": "tde"}, {"measurement": "Activity", "setting": "ST14A [4]", "value": "Active"}, {"measurement": "Activity", "setting": "ST14A [5]", "value": "Dose-dependent effect"}, {"measurement": "Activity", "setting": "ST14A [6]", "value": "Dose-dependent effect"}, {"measurement": "Activity", "setting": "ST14A [7]", "value": "Active"}, {"measurement": "Activity", "setting": "ST14A [8]", "value": "Active"}, {"measurement": "Activity", "setting": "ST14A [9]", "value": "inactive"}, {"measurement": "Activity", "setting": "ST14A [10]", "value": "inactive"}, {"measurement": "Activity", "setting": "neural", "value": "Active"}, {"measurement": "Activity", "setting": "STHdhQ11/HdhQ11 [12]", "value": "inactive"}]}]}
